Laboratory results: ChEMBL document CHEMBL1122649, “3-Alkyl-2-aryl-3H-naphth[1,2-d]imidazoles, a novel class of nonacidic antiinflammatory agents” (J Med Chem, 1984)

Assays:
Rattus norvegicus [1] = assay: Antiinflammatory activity measured as the percentage inhibition of edema in carrageenan induced rat paw after peroral administration of 200 mg/kg of compound; format: functional; conditions: route oral
Outline: (§1)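 Female Wistar rats (120–150 g), 10 per dose, dosed orally with an aqueous suspension in 0.5% methocel (10 mL/kg) 1 h before 0.05 mL of 1% carrageenin in saline was injected into the right hind paw aponeurosis. Paw volume was read plethysmographically at injection and 4 h later. Inhibition is given relative to vehicle controls. Screening dose 200 mg/kg; 100 mg/kg was tested when inhibition exceeded 30%. Student's t test.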

Rattus norvegicus [2] = assay: Antiinflammatory activity was measured as the percentage inhibition of edema in carrageenan induced rat paw after peroral administration of 100 mg/kg of compound; format: functional; conditions: route oral; outline: as §1
Rattus norvegicus [3] = assay: (§2) Compound was evaluated for its antiinflammatory activity by adjuvant-induced polyarthritis test in rats at a dosage of 200 mg/kg administered orally; format: functional; design: unit not given beside the values; conditions: route oral
Outline: (§3)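 Female Wistar rats (130–150 g), 8 per dose. Killed Mycobacterium butyricum (0.6 mg in 0.1 mL mineral oil) was injected into the right hind plantar aponeurosis. Oral dosing in 0.5% methocel, once daily, curative scheme from day 14 to day 27. Read-outs: percent change in hind-paw volume versus controls; Newbould 0–4 lesion scores for front paws, tail and ears; plasma inflammation units by nephelometric turbidity before and after 30 min at 56 °C on day 27.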

Rattus norvegicus [4] = assay: as §2; format: functional; conditions: route oral; outline: as §3
Rattus norvegicus [5] = species on record: Rattus norvegicus; assay: Compound was evaluated for its antipyretic activity by antipyresis effect in comparison with that of Aspirin.; format: functional
Outline: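 Male Sprague-Dawley rats (120–150 g), 6 per dose, starved 18 h and kept at 24 °C; rats above 38 °C were excluded. Fever was induced by subcutaneous 1 mL of filtered 5% peptone preincubated 48 h at 37 °C. Oral doses as in the analgesic test (top dose one-fifth of LD50, stepping down). Rectal thermocouple readings from 4 h after injection, then hourly for 4 h. Activity relative to aspirin = 1.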

Rattus norvegicus [6] = assay: Compound was evaluated for its gastroulcerogenic effect in rats at a peroral dose of 200 mg/kg, P<0.05.; format: functional; conditions: route oral
Rattus norvegicus [7] = species on record: Rattus norvegicus; assay: Compound was evaluated for its analgesic activity by Randall-Selitto test in comparison with that of Aspirin; format: functional
Outline: (§4)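 Randall–Selitto pain threshold, measured on the inflamed right hind paw of male Wistar rats (170–200 g), 10 per dose. Edema was induced with 0.1 mL of 20% yeast suspension in saline. Oral dosing in 0.5% methocel (10 mL/kg), highest dose one-fifth of LD50, then scaling down through 100, 50, 20, 10, 5 and 2 mg/kg. Threshold read before dosing, then hourly for 6 h. Potency expressed relative to aspirin = 1.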

Rattus norvegicus [8] = assay: Compound was evaluated for its antiinflammatory activity in the cotton pellet induced granuloma (CPG) in normal rats at the dose 200 mg/kg p.o.; format: functional; conditions: route oral
Outline: (§5)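 Male Wistar rats (150–180 g), 7 per group. Two sterile 50 mg cotton pellets were implanted subcutaneously in the interscapular region under ether. Oral dosing in 0.5% methocel (10 mL/kg) daily for 6 days, starting 6 h after surgery. Animals were killed 24 h after the last dose; pellets with granuloma were dried 24 h at 80 °C. Percent inhibition versus vehicle controls.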

Rattus norvegicus [9] = assay: Compound was evaluated for its antiinflammatory activity in the cotton pellet induced granuloma(CPG) in normal rats at the dose 100 mg/kg p.o.; format: functional; conditions: route oral; outline: as §5
Rattus norvegicus [10] = species on record: Rattus norvegicus; assay: Compound was evaluated for its analgesic activity by Randall-Selitto test in comparison with that of Aspirine; format: functional; outline: as §4
Rattus norvegicus [11] = assay: Compound was evaluated for its antiinflammatory activity in the cotton pellet induced granuloma(CPG) in normal rats at the dose 50 mg/kg p.o.; format: functional; conditions: route oral; outline: as §5
Rattus norvegicus [12] = assay: Compound was evaluated for its antiinflammatory activity by adjuvant-induced polyarthritis test in rats at a dosage of 1 mg/kg administered orally; format: functional; conditions: route oral; outline: as §3
Rattus norvegicus [13] = assay: Compound was evaluated for its antiinflammatory activity in the cotton pellet induced granuloma(CPG) in normal rats at the dose 3 mg/kg p.o.; conditions: po, read-out: Inhibition
Rattus norvegicus [14] = assay: Compound was evaluated for its antiinflammatory activity by adjuvant-induced polyarthritis test in rats at a dosage of 50 mg/kg administered orally; format: functional; conditions: route oral; outline: as §3
Rattus norvegicus [15] = assay: Compound was evaluated for its antiinflammatory activity in the cotton pellet induced granuloma(CPG) in normal rats at the dose 200 mg/kg p.o.; format: functional; conditions: route oral; outline: as §5
Rattus norvegicus [16] = assay: (§6) Compound was evaluated for its antiinflammatory activity by adjuvant-induced polyarthritis test in rats at a dosage of 100 mg/kg administered orally; format: functional; conditions: route oral; outline: as §3
Rattus norvegicus [17] = assay: as §6; format: functional; design: unit not given beside the values; conditions: route oral; outline: as §3

Cc1ccc(-c2nc3c4ccccc4ccc3n2C)cc1
inhibition in vivo at 200 mg/kg (Rattus norvegicus [1]): 21%

Cn1c(-c2ccccc2O)nc2c3ccccc3ccc21
inhibition in vivo at 200 mg/kg (Rattus norvegicus [1]): 1%

Cn1c(-c2ccc3c(c2)OCO3)nc2c3ccccc3ccc21
inhibition in vivo at 200 mg/kg (Rattus norvegicus [1]): 28%

COc1ccc(-c2nc3c4ccccc4ccc3n2C2CCCCC2)cc1
inhibition in vivo at 200 mg/kg (Rattus norvegicus [1]): 16%

Cn1c(-c2ccc(O)cc2)nc2c3ccccc3ccc21
inhibition in vivo at 200 mg/kg (Rattus norvegicus [1]): 4%

Cn1c(-c2ccc(Cl)cc2)nc2c3ccccc3ccc21
inhibition in vivo at 200 mg/kg (Rattus norvegicus [1]): 21%

COc1ccc(-c2nc3c(ccc4ccccc43)[nH]2)cc1
inhibition in vivo at 200 mg/kg (Rattus norvegicus [1]): 10%

CC(=O)Nc1ccc(-c2nc3c4ccccc4ccc3n2C)cc1
inhibition in vivo at 200 mg/kg (Rattus norvegicus [1]): 35%
inhibition in vivo at 100 mg/kg (Rattus norvegicus [2]): 29%

CCC(CC)n1c(-c2ccc(OC)cc2)nc2c3ccccc3ccc21
inhibition in vivo at 200 mg/kg (Rattus norvegicus [1]): 11%

COc1ccc(-c2nc3c4ccccc4ccc3n2CC(C)C)cc1
inhibition in vivo at 200 mg/kg (Rattus norvegicus [1]): 30%

COc1ccc(-c2nc3c4ccccc4ccc3n2C(C)(C)C)cc1
inhibition in vivo at 200 mg/kg (Rattus norvegicus [1]): 19%

CC(C)Oc1ccc(-c2nc3c4ccccc4ccc3n2C)cc1
inhibition in vivo at 200 mg/kg (Rattus norvegicus [1]): 31%
inhibition in vivo at 100 mg/kg (Rattus norvegicus [2]): 25%

COc1ccc(-c2nc3c4ccccc4ccc3n2C)cc1
inhibition in vivo at 200 mg/kg (Rattus norvegicus [1]): 53%
Mean volume of hind paws (Rattus norvegicus [3]): 33
inhibition in vivo at 100 mg/kg (Rattus norvegicus [2]): 41%
Arthritis scores (Rattus norvegicus [4]): 40
Inflammation units (Rattus norvegicus [4]): 46
Activity (Rattus norvegicus [5]): 1
Ulcerogenic index (Rattus norvegicus [6]): 0.31
Activity (Rattus norvegicus [7]): 1.2
inhibition in vivo at 200 mg/kg (Rattus norvegicus [8]): 40%

CCCn1c(-c2ccc(OC)cc2)nc2c3ccccc3ccc21
inhibition in vivo at 200 mg/kg (Rattus norvegicus [1]): 20%

CN(C)c1ccc(-c2nc3c4ccccc4ccc3n2C)cc1
inhibition in vivo at 200 mg/kg (Rattus norvegicus [1]): 68%
inhibition in vivo at 100 mg/kg (Rattus norvegicus [2]): 54%
Ulcerogenic index (Rattus norvegicus [6]): 1.07
inhibition in vivo at 100 mg/kg (Rattus norvegicus [9]): 24%

Cn1c(-c2ccc[nH]2)nc2c3ccccc3ccc21
inhibition in vivo at 200 mg/kg (Rattus norvegicus [1]): 1%

Cl.Cl.Cn1c(-c2cccnc2)nc2c3ccccc3ccc21
inhibition in vivo at 200 mg/kg (Rattus norvegicus [1]): 12%

Cl.Cn1c(-c2ccccn2)nc2c3ccccc3ccc21
inhibition in vivo at 200 mg/kg (Rattus norvegicus [1]): 24%

CC(=O)Oc1ccccc1C(=O)O [ASPIRIN]
Activity (Rattus norvegicus [10]): 1
inhibition in vivo at 50 mg/kg (Rattus norvegicus [11]): 24%
Activity (Rattus norvegicus [5]): 1
Ulcerogenic index (Rattus norvegicus [6]): 1.6

COc1ccc2c(c1)c(CC(=O)O)c(C)n2C(=O)c1ccc(Cl)cc1 [INDOMETHACIN]
Activity (Rattus norvegicus [10]): 34
Activity (Rattus norvegicus [5]): 15.4
Ulcerogenic index (Rattus norvegicus [6]): 1.5
Arthritis scores (Rattus norvegicus [12]): 65
Inflammation units (Rattus norvegicus [12]): 82
Mean volume of hind paws (Rattus norvegicus [12]): 52
inhibition in vivo at 3 mg/kg (Rattus norvegicus [13]): 41%

CCCCC1C(=O)N(c2ccccc2)N(c2ccccc2)C1=O [PHENYLBUTAZONE]
Activity (Rattus norvegicus [10]): 6.5
inhibition in vivo at 50 mg/kg (Rattus norvegicus [11]): 38%
Activity (Rattus norvegicus [5]): 4
Ulcerogenic index (Rattus norvegicus [6]): 1.4
Arthritis scores (Rattus norvegicus [14]): 58
Inflammation units (Rattus norvegicus [14]): 68
Mean volume of hind paws (Rattus norvegicus [14]): 45

COc1ccc(-c2nc3c4ccccc4ccc3n2C(C)C)cc1 [TOMOXIPROLE]
Activity (Rattus norvegicus [10]): 2.2
inhibition in vivo at 200 mg/kg (Rattus norvegicus [1]): 48%
inhibition in vivo at 200 mg/kg (Rattus norvegicus [15]): 45%
inhibition in vivo at 100 mg/kg (Rattus norvegicus [2]): 45%
Arthritis scores (Rattus norvegicus [16]): 77
Inflammation units (Rattus norvegicus [16]): 93
Mean volume of hind paws (Rattus norvegicus [17]): 43
Activity (Rattus norvegicus [5]): 0.7
